Experimental data published in ChEMBL document CHEMBL1123309, “Esters and lactones of phenolic amino carboxylic acids: prodrugs for iron chelation” (J Med Chem, 1986).
“And” between values parts separate entries of the source, which are not always exact repeats. Equal entries are not always repeated.

How the values were obtained:
Mus musculus [1] = experiment: BDF1 male mice were administered with 200 mg/kg intraperitoneally and percent change in iron levels was determined in Spleen; type: functional; conditions: route intraperitoneal
Procedure, shortened: (§1)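 Male BDF1 mice made iron-overloaded by transfusion of washed, heat-treated (50 °C, 30 min) canine red cells. Dosing began 2 days after the last transfusion, once daily for 7 days, in distilled water or 2% Polysorbate 80 suspension. Daily group urine was collected. Pooled feces were digested in 1 N HCl (90 °C, 30 min). Liver and spleen were homogenized in saline. Iron was measured by atomic absorption and expressed as % change vs transfused controls.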

Mus musculus [2] = experiment: BDF1 male mice were administered with 200 mg/kg peroral and percent change in iron levels was determined in Spleen; type: functional; conditions: route oral
Procedure, shortened: (§2)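 Hypertransfused male BDF1 mice (canine red cells, washed and heated at 50 °C for 30 min) were dosed orally for 7 days with compound in distilled water or a fine suspension with Polysorbate 80 (2% final). Daily group urine and pooled feces (1 N HCl digest, 90 °C, 30 min, triplicate) were collected, and liver and spleen were homogenized. Iron was measured by atomic absorption and reported as % change vs transfused control.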

[3] = First order rate constant was determined in the presence of Fe(3+) Spectrophotometrically; type: ADME
Procedure, shortened: (§3)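 Iron(III)-promoted hydrolysis was followed spectrophotometrically in 50% aqueous methanol with Hepes buffer at pH 7.5 and 38 °C. Ester and ferric nitrate were each 1.7 × 10⁻⁴ M. The read-out was the rise in absorbance at 480 nm. Data were fitted by nonlinear least squares for consecutive first-order processes.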

Mus musculus [4] = experiment: BDF1 male mice were administered with 200 mg/kg intraperitoneally and percent change in iron levels was determined in Feces; type: functional; conditions: route intraperitoneal; procedure, shortened: as §1
[5] = First order rate constant was determined in the presence of Fe(3+) Titrimetrically; type: ADME
Procedure, shortened: (§4)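 Metal and chelator were each 5 × 10⁻⁴ M. Constant pH was held with 0.05 M NaOH. Hydrolysis rate came from base consumption, with first-order kinetics.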

Mus musculus [6] = experiment: BDF1 male mice were administered with 200 mg/kg peroral and percent change in iron levels was determined in Liver; type: functional; conditions: route oral; procedure, shortened: as §1
Mus musculus [7] = experiment: BDF1 male mice were administered with 200 mg/kg peroral and percent change in iron levels was determined in Urine; type: functional; conditions: route oral; procedure, shortened: as §2
Mus musculus [8] = experiment: BDF1 male mice were administered with 200 mg/kg intraperitoneally and percent change in iron levels was determined in Urine; type: functional; conditions: route intraperitoneal; procedure, shortened: as §1
[9] = Half life was determined in the presence of Fe(III) Spectrophotometrically; type: ADME; procedure, shortened: as §3
Mus musculus [10] = experiment: BDF1 male mice were administered with 200 mg/kg intraperitoneally and number of survivors was determined out of 10 tested; type: functional; conditions: route intraperitoneal
Procedure, shortened: (§5)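 Male BDF1 mice were iron-loaded by transfusion of canine red cells. The cells were heparinised, washed twice in isotonic saline and heated at 50 °C for 30 min. Dosing started two days after the last transfusion, once daily for 7 consecutive days. Compounds were given in distilled water or as a fine aqueous suspension with Polysorbate 80 (2% final). Toxic signs were recorded daily and survivors counted per group.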

Mus musculus [11] = experiment: BDF1 male mice were administered with 200 mg/kg peroral and percent change in iron levels was determined in Feces; type: functional; conditions: route oral; procedure, shortened: as §1
Mus musculus [12] = experiment: BDF1 male mice were administered with 200 mg/kg intraperitoneally and percent change in iron levels was determined in liver; type: functional; conditions: route intraperitoneal; procedure, shortened: as §1
Mus musculus [13] = experiment: BDF1 male mice were administered with 200 mg/kg peroral and number of survivors was determined out of 10 tested; type: functional; conditions: route oral; procedure, shortened: as §5
[14] = Half life was determined in the presence of Fe(III) Titrimetrically; type: ADME; procedure, shortened: as §4
[15] = Half life was determined at pH 10.5 in the presence of Fe(III) Half life was determined Titrimetrically; type: ADME; conditions: pH 7.5; in the assay text read “pH 7.5” for “pH 10.5”; procedure, shortened: as §4
Mus musculus [16] = experiment: BDF1 male mice were administered with the compound and number of survivors was determined at a dose 200 mg/kg peroral out of 10 tested; type: functional; conditions: route oral; procedure, shortened: as §5
[17] = First order rate constant was determined Titrimetrically) at pH 7.5 in the presence of Fe(III)
Mus musculus [18] = experiment: BDF1 male mice were administered with 25 mg/kg orally and percent change in iron levels was determined in urine; type: functional; conditions: dose 100 mg/kg; route intraperitoneal; in the assay text read “100 mg/kg intraperitoneally” for “25 mg/kg orally”
[19] = Half life was determined at pH 7.5 in the presence of Fe(III) Half life was determined Spectrophotometrically
Mus musculus [20] = experiment: BDF1 male mice were administered with 200 mg/kg orally and percent change in iron levels was determined in faeces; type: functional, Feces; conditions: route oral; procedure, shortened: as §1
Mus musculus [21] = experiment: BDF1 male mice were administered with 200 mg/kg orally and percent change in iron levels was determined in spleen; type: functional; conditions: route oral; procedure, shortened: as §1
Mus musculus [22] = experiment: BDF1 male mice were administered with 200 mg/kg orally and percent change in iron levels was determined in liver; type: functional; conditions: route oral; procedure, shortened: as §1
Mus musculus [23] = experiment: BDF1 male mice were administered with the compound and number of survivors was determined at a dose 100 mg/kg intraperitoneally out of 10 tested; type: functional; conditions: route intraperitoneal; procedure, shortened: as §5
Mus musculus [24] = experiment: BDF1 male mice were administered with 100 mg/kg orally and percent change in iron levels was determined in spleen; type: functional; conditions: route intraperitoneal, in the assay text read “intraperitoneally” for “orally”; procedure, shortened: as §1
Mus musculus [25] = experiment: BDF1 male mice were administered with 25 mg/kg orally and percent change in iron levels was determined in faeces; type: functional, Feces; conditions: dose 100 mg/kg; route intraperitoneal; in the assay text read “100 mg/kg intraperitoneally” for “25 mg/kg orally”
[26] = First order rate constant was determined Spectrophotometrically at pH 7.5 in the presence of Fe(III)
Mus musculus [27] = experiment: BDF1 male mice were administered with 100 mg/kg ip and percent change in iron levels was determined in Spleen; type: functional; conditions: route intraperitoneal; procedure, shortened: as §1
Mus musculus [28] = experiment: BDF1 male mice were administered with 150 mg/kg po and percent change in iron levels was determined in Spleen; type: functional; procedure, shortened: as §1
Mus musculus [29] = experiment: BDF1 male mice were administered with 100 mg/kg po and percent change in iron levels was determined in Spleen; type: functional; procedure, shortened: as §1
Mus musculus [30] = experiment: BDF1 male mice were administered with 100 mg/kg ip and percent change in iron levels was determined in Feces; type: functional; conditions: route intraperitoneal; procedure, shortened: as §1
Mus musculus [31] = experiment: BDF1 male mice were administered with 100 mg/kg ip and percent change in iron levels was determined in Liver; type: functional; conditions: route intraperitoneal; procedure, shortened: as §1
Mus musculus [32] = experiment: BDF1 male mice were administered with 150 mg/kg po and percent change in iron levels was determined in Liver; type: functional; procedure, shortened: as §1
Mus musculus [33] = experiment: BDF1 male mice were administered with 100 mg/kg po and percent change in iron levels was determined in Urine; type: functional; procedure, shortened: as §1
Rattus norvegicus [34] = experiment: Percent change in iron levels was determined in feces using iron overload rat model where the route of administration is Peroral; type: functional
Mus musculus [35] = experiment: BDF1 male mice were administered with 100 mg/kg ip and percent change in iron levels was determined in Urine; type: functional; conditions: route intraperitoneal; procedure, shortened: as §1
Rattus norvegicus [36] = experiment: Percent change in iron levels was determined in urine using iron overload rat model where the route of administration is Intraperitoneal; type: functional
Mus musculus [37] = experiment: BDF1 male mice were administered with the compound and number of survivors was determined at a dose 100 mg/kg peroral out of 10 tested; type: functional; conditions: route oral; procedure, shortened: as §5
Mus musculus [38] = experiment: BDF1 male mice were administered with 100 mg/kg po and percent change in iron levels was determined in Feces; type: functional; procedure, shortened: as §1
Mus musculus [39] = experiment: BDF1 male mice were administered with 100 mg/kg po and percent change in iron levels was determined in Liver; type: functional; procedure, shortened: as §1
Mus musculus [40] = experiment: BDF1 male mice were administered with the compound and number of survivors was determined at a dose 150 mg/kg peroral out of 10 tested; type: functional; conditions: route oral; procedure, shortened: as §5
Mus musculus [41] = experiment: BDF1 male mice were administered with 150 mg/kg po and percent change in iron levels was determined in Feces; type: functional; procedure, shortened: as §1
Mus musculus [42] = experiment: BDF1 male mice were administered with the compound and number of survivors was determined at a dose 100 mg/kg intraperitoneal out of 10 tested; type: functional; procedure, shortened: as §5
Rattus norvegicus [43] = experiment: Percent change in iron levels was determined in feces using iron overload rat model where the route of administration is Intraperitoneal; type: functional
Mus musculus [44] = experiment: BDF1 male mice were administered with 150 mg/kg po and percent change in iron levels was determined in Urine; type: functional; procedure, shortened: as §1
Rattus norvegicus [45] = experiment: Percent change in iron levels was determined in urine using iron overload rat model where the route of administration is Peroral; type: functional
Mus musculus [46] = experiment: BDF1 male mice were administered with 100 mg/kg intraperitoneally and percent change in iron levels was determined in Urine; type: functional; conditions: route intraperitoneal; procedure, shortened: as §1
Mus musculus [47] = experiment: BDF1 male mice were administered with 100 mg/kg intraperitoneally and percent change in iron levels was determined in Spleen; type: functional; conditions: route intraperitoneal; procedure, shortened: as §1
Mus musculus [48] = experiment: BDF1 male mice were administered with 100 mg/kg intraperitoneally and percent change in iron levels was determined in Feces; type: functional; conditions: route intraperitoneal; procedure, shortened: as §1
Mus musculus [49] = experiment: BDF1 male mice were administered with 100 mg/kg intraperitoneally and number of survivors was determined out of 10 tested; type: functional; conditions: route intraperitoneal; procedure, shortened: as §5
Mus musculus [50] = experiment: BDF1 male mice were administered with 100 mg/kg intraperitoneally and percent change in iron levels was determined in Liver; type: functional; conditions: route intraperitoneal; procedure, shortened: as §1

SMILES: O=C1CN(CCN2CC(=O)Oc3ccccc32)c2ccccc2O1
- Iron change (Mus musculus [1]): -17%
- Iron change (Mus musculus [2]): -30%
- 10E2 k1 [3]: 0.587 min⁻¹
- Iron change (Mus musculus [4]): -65%
- 10E2 k1 [5]: 0.97 min⁻¹
- Iron change (Mus musculus [6]): -56%
- Iron change (Mus musculus [7]): 93%
- Iron change (Mus musculus [8]): 157%
- half-life [9]: 118 min
- No. of survivors (Mus musculus [10]): 8
- Iron change (Mus musculus [11]): -2%
- Iron change (Mus musculus [12]): -68%
- No. of survivors (Mus musculus [13]): 10
- half-life [14]: 71.6 min

SMILES: CCOC(=O)CN(CCN(CC(=O)OCC)Cc1ccccc1O)Cc1ccccc1O
- half-life [15]: 34.8 min
- No. of survivors (Mus musculus [16]): 8
- 10E2 k1 [17]: 1.99 min⁻¹
- Iron change (Mus musculus [18]): 240%
- half-life [19]: 60.6 min
- Iron change (Mus musculus [20]): -77%
- Iron change (Mus musculus [21]): -34%
- Iron change (Mus musculus [22]): -49% and -63%
- No. of survivors (Mus musculus [23]): 10
- Iron change (Mus musculus [24]): 4%
- Iron change (Mus musculus [25]): 26%
- 10E2 k1 [26]: 1.14 min⁻¹

SMILES: CCCCCOC(=O)CN(CCN(CC(=O)OCCCCC)Cc1ccccc1O)Cc1ccccc1O
- Iron change (Mus musculus [27]): -2%
- Iron change (Mus musculus [28]): -11%
- Iron change (Mus musculus [29]): 12%
- Iron change (Mus musculus [30]): 24%
- Iron change (Mus musculus [31]): -33%
- Iron change (Mus musculus [32]): -60%
- Iron change (Mus musculus [33]): 43%
- Iron change (Rattus norvegicus [34]): 268%
- Iron change (Mus musculus [35]): 117%
- Iron change (Rattus norvegicus [36]): 215%
- No. of survivors (Mus musculus [37]): 10
- Iron change (Mus musculus [38]): -3%
- Iron change (Mus musculus [39]): -12%
- No. of survivors (Mus musculus [40]): 8
- Iron change (Mus musculus [41]): -69%
- No. of survivors (Mus musculus [42]): 10
- Iron change (Rattus norvegicus [43]): 114%
- Iron change (Mus musculus [44]): 132%
- Iron change (Rattus norvegicus [45]): 390%

SMILES: O=C([O-])CN(CCN(CC(=O)[O-])c1ccccc1O)c1ccccc1O.[Na+].[Na+]
- Iron change (Mus musculus [1]): 22%
- Iron change (Mus musculus [46]): 106%
- Iron change (Mus musculus [47]): 7%
- Iron change (Mus musculus [48]): 3%
- Iron change (Mus musculus [4]): -15%
- Iron change (Mus musculus [8]): 143%
- No. of survivors (Mus musculus [10]): 5
- No. of survivors (Mus musculus [49]): 10
- Iron change (Mus musculus [12]): -22%
- Iron change (Mus musculus [50]): -22%
